Legend:
[1] = test system: Human immunodeficiency virus 1; test: Anti-HIV-1 activity determined as dose required to reduce p24 antigen levels.; format: functional
MT4 [2] = test: CC50/EC50 ratio of the compound; format: functional
In short: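 Selectivity index, calculated as CC₅₀/EC₅₀. Both values come from the parallel MTT readout in mock-infected and HIV-1 IIIB-infected MT-4 cells (4-day incubation at 37 °C).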

[3] = test system: Human immunodeficiency virus 1; test: Effective concentration against HIV-1 induced cytopathogenicity in MT-4 cells; format: functional, organism-based, MT4
In short: (§1)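 MT-4 cells (1 × 10⁴/well) incubated with serial compound dilutions (200 mM DMSO stock diluted in medium), with or without HIV-1 IIIB (100 CCID₅₀/well), 4 days at 37 °C in RPMI 1640 with 10% FCS. Viable cells counted by MTT. CC₅₀ from mock-infected cells and EC₅₀ as 50% protection from virus-induced cytopathicity, run in parallel. Mean of at least two experiments.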

MT4 [4] = test: Cytotoxicity against MT-4 cells.; format: functional, Homo sapiens; in short: as §1
MT4 [5] = test: Anti-HIV-1 activity against WTIIIB HIV-1 strain in MT-4 cells; format: functional, cell-based; conditions: Homo sapiens
[6] = molecular target: Human immunodeficiency virus type 1 reverse transcriptase (Human immunodeficiency virus 1, UniProt Q72547); test: Inhibitory activity against HIV-1 recombinant reverse transcriptase.
[7] = Y181C/WTIIIB ratio of the compound; format: functional
In short: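 Fold resistance, given as the EC₅₀ against Y181C mutant HIV-1 divided by the EC₅₀ against wild-type IIIB. Each EC₅₀ is the dose giving 50% protection of MT-4 cells from virus-induced cytopathicity, read by MTT.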

MT4 [8] = test: Anti-HIV-1 activity against Y181C HIV-1 strain in MT-4 cells; format: functional, cell-based; conditions: Homo sapiens
[9] = Human immunodeficiency virus 1, MT4

SMILES	EC50 [3, 9]	Selectivity index (MT4 [2])	CC50 (MT4 [4]; Homo sapiens, MT4)	IC50 [6]	further results
O=c1cc(Cc2c(F)cccc2F)nc(SC2CCCC2)[nH]1	80 nM	>2500			EC90 [1]: 80 nM; EC99 [1]: 0.15 µM; EC99.9 [1]: 0.3 µM
CCCCSc1nc(O)c(C)c(C(C)c2c(F)cccc2F)n1 (stereo not drawn)	8 nM	14000	112000 nM		
CCC(C)Sc1nc(O)c(C)c(C(C)c2c(F)cccc2F)n1 (stereo not drawn)	30 nM	6666	> 200000 nM	20 nM	EC50 (MT4 [5]): 20 nM; Fold resistance [7]: 15; EC50 (MT4 [8]): 300 nM
Cc1c(O)nc(SC2CCCCC2)nc1C(C)c1c(F)cccc1F (stereo not drawn)	18 nM	>11111	> 200000 nM		
CC(C)Sc1nc(O)cc(C(C)c2ccccc2)n1 (stereo not drawn)	900 nM	>222	> 200000 nM	2300 nM	
CC(c1cc(O)nc(SC2CCCC2)n1)c1cccc2ccccc12 (stereo not drawn)	500 nM	186	93000 nM	400 nM	
CSc1nc(O)c(C)c(C(C)c2c(F)cccc2F)n1 (stereo not drawn)	40 nM	>5000	> 200000 nM	20 nM	EC50 (MT4 [5]): 37 nM; Fold resistance [7]: > 270; EC50 (MT4 [8]): > 10000 nM
CCC(c1cc(O)nc(SC2CCCCC2)n1)c1cccc2ccccc12 (stereo not drawn)	180 nM	94	16900 nM	1400 nM	
Cc1ccnc2c1NC(=O)c1cccnc1N2C1CC1 [NEVIRAPINE]					EC50 (MT4 [5]): 370 nM; EC50 (MT4 [8]): > 30000 nM
CCC(c1ccccc1)c1cc(O)nc(SC(C)C)n1 (stereo not drawn)	800 nM	250	200000 nM	2300 nM	
Cc1c(O)nc(SC(C)C)nc1C(C)c1c(F)cccc1F (stereo not drawn)	7 nM	>28570	> 200000 nM	19 nM	
CC(C)Sc1nc(O)cc(C(C)c2cccc3ccccc23)n1 (stereo not drawn)	1100 nM	108	119000 nM	5800 nM	
CC(c1cc(O)nc(SC2CCCCC2)n1)c1c(F)cccc1F (stereo not drawn)	160 nM	>1250	> 200000 nM		
CCC(c1cc(O)nc(SC2CCCCC2)n1)c1c(F)cccc1F (stereo not drawn)	50 nM	2600	> 200000 nM		
Cc1c(O)nc(SCC(C)C)nc1C(C)c1c(F)cccc1F (stereo not drawn)	10 nM	>20000	> 200000 nM		
CC(c1cc(O)nc(SC2CCCCC2)n1)c1cccc2ccccc12 (stereo not drawn)	140 nM	321.4	45000 nM	2600 nM	

SMILES	EC50 [3, 9]	Selectivity index (MT4 [2])	CC50 (MT4 [4]; Homo sapiens, MT4)	IC50 [6]	further results
CC(c1ccccc1)c1cc(O)nc(SC2CCCC2)n1 (stereo not drawn)	600 nM	333	159000 nM	2100 nM	
Cc1c(Cc2c(F)cccc2F)nc(SC(C)C)[nH]c1=O	50 nM	>4000			EC90 [1]: 26 nM; EC99 [1]: 0.065 µM; EC99.9 [1]: 0.15 µM
CC(C)Sc1nc(Cc2c(F)cccc2F)cc(=O)[nH]1	50 nM	>4000			EC90 [1]: 42 nM; EC99 [1]: 0.083 µM; EC99.9 [1]: 0.19 µM
CC(c1cc(O)nc(SC2CCCC2)n1)c1c(Cl)cccc1Cl (stereo not drawn)	1000 nM	78.3	78300 nM		
CCC(c1cc(O)nc(SC(C)C)n1)c1cccc2ccccc12 (stereo not drawn)	1500 nM	33.3	50000 nM	800 nM	
CC(c1cc(O)nc(SC2CCCCC2)n1)c1c(Cl)cccc1Cl (stereo not drawn)	2900 nM	>69	> 200000 nM		
O=C1Nc2ccc(Cl)cc2[C@@](C#CC2CC2)(C(F)(F)F)O1 [EFAVIRENZ]					EC50 (MT4 [5]): 4 nM; Fold resistance [7]: 6; EC50 (MT4 [8]): 25 nM
Cc1c(C(C)c2c(F)cccc2F)nc(SC2CCCC2)[nH]c1=O (stereo in doubt; [+]3w)		>100000	> 200000 nM	8 nM	EC50 ([3]; mt4): 2 nM
CCC(c1ccccc1)c1cc(O)nc(SC2CCCCC2)n1 (stereo not drawn)	1300 nM	>154	> 200000 nM	3700 nM	
CSc1nc(O)cc(C(C)c2c(F)cccc2F)n1 (stereo not drawn)	180 nM	115	20800 nM	200 nM	
Cc1c(C(C)c2c(F)cccc2F)nc(SC2CCCC2)[nH]c1=O (stereo in doubt; 3w)		>33333		5 nM	EC90 [1]: 6 nM; EC99 [1]: 0.015 µM; EC99.9 [1]: 0.033 µM; EC50 ([3]; mt4): 6 nM
CCC(c1cc(O)nc(SC2CCCCC2)n1)c1c(Cl)cccc1Cl (stereo not drawn)	3600 nM	>55.5	> 200000 nM		
CC(c1cc(=O)[nH]c(SC2CCCC2)n1)c1c(F)cccc1F (stereo not drawn)	30 nM	>6666	> 200000 nM	50 nM	EC90 [1]: 15 nM; EC99 [1]: 0.035 µM; EC99.9 [1]: 0.09 µM
Cc1c(Cc2c(F)cccc2F)nc(SC2CCCC2)[nH]c1=O	80 nM	>2500			EC50 (MT4 [5]): 40 nM; EC90 [1]: 40 nM; EC99 [1]: 0.075 µM; EC99.9 [1]: 0.15 µM; Fold resistance [7]: 30; EC50 (MT4 [8]): 1200 nM
CCOCn1c(Cc2ccccc2)c(C(C)C)c(=O)[nH]c1=O [EMIVIRINE]	30 nM	6666			EC90 [1]: 14 nM; EC99 [1]: 0.041 µM; EC99.9 [1]: 0.082 µM
Cc1c(C(C)c2c(F)cccc2F)nc(SC2CCCC2)[nH]c1=O (stereo in doubt; [-]3w)		>286		1000 nM	EC50 ([3]; mt4): 70 nM; CC50 (MT4 [4]): 200000 nM

Further lines, with some results ahead:

EC50 [3, 9]	SMILES	Selectivity index (MT4 [2])	CC50 (MT4 [4]; Homo sapiens, MT4)	IC50 [6]	further results
50 nM	CC(C)CSc1nc(O)cc(C(C)c2c(F)cccc2F)n1 (stereo not drawn)	>4000	> 200000 nM		
40 nM	CCC(C)Sc1nc(O)cc(Cc2c(F)cccc2F)n1 (stereo not drawn)	>5000			
80 nM	CCC(c1cc(O)nc(SC(C)C)n1)c1c(F)cccc1F (stereo not drawn)	875	70000 nM		EC90 [1]: 15 nM; EC99 [1]: 0.035 µM; EC99.9 [1]: 0.09 µM
600 nM	CC(c1ccccc1)c1cc(O)nc(SC2CCCCC2)n1 (stereo not drawn)	248	149000 nM		
50 nM	CC(C)Sc1nc(O)cc(C(C)c2c(F)cccc2F)n1 (stereo not drawn)	3340	167000 nM		EC90 [1]: 42 nM; EC99 [1]: 0.083 µM; EC99.9 [1]: 0.19 µM
400 nM	CCC(c1cc(O)nc(SC(C)C)n1)c1c(Cl)cccc1Cl (stereo not drawn)	>500	> 200000 nM		
70 nM	CCCCSc1nc(O)cc(C(C)c2c(F)cccc2F)n1 (stereo not drawn)	2857	> 200000 nM		
1000 nM	CCC(c1cc(O)nc(SC2CCCC2)n1)c1c(Cl)cccc1Cl (stereo not drawn)	23.4	23400 nM		
30 nM	CCC(C)Sc1nc(O)cc(C(C)c2c(F)cccc2F)n1 (stereo not drawn)	>6666	> 200000 nM		
150 nM	CCC(c1cc(O)nc(SC2CCCC2)n1)c1c(F)cccc1F (stereo not drawn)	1333	> 200000 nM		EC90 [1]: 80 nM; EC99 [1]: 0.15 µM; EC99.9 [1]: 0.3 µM
50 nM	CCC(C)Sc1nc(O)c(C)c(Cc2c(F)cccc2F)n1 (stereo not drawn)	>4000	> 200000 nM		
1200 nM	CC(C)Sc1nc(O)cc(C(C)c2c(Cl)cccc2Cl)n1 (stereo not drawn)	97.5	117000 nM		
3000 nM	CCC(c1cc(O)nc(SC2CCCC2)n1)c1cccc2ccccc12 (stereo not drawn)	17	51000 nM		
230 nM	CCC(C)Sc1nc(O)cc(C(C)c2ccccc2)n1 (stereo not drawn)	870	200000 nM		
1000 nM	CCC(c1ccccc1)c1cc(O)nc(SC2CCCC2)n1 (stereo not drawn)	>200	> 200000 nM	> 10000 nM	
400 nM	CCC(C)Sc1nc(O)cc(C(CC)c2ccccc2)n1 (stereo not drawn)	>500	> 200000 nM		

From ChEMBL document CHEMBL1134546, “Structure-based design, synthesis, and biological evaluation of conformationally restricted novel 2-alkylthio-6-[1-(2,6-difluorophenyl)alkyl]-3,4-dihydro-5-alkylpyrimidin-4(3H)-ones as non-nucleoside inhibitors of HIV-1 reverse transcriptase” (J Med Chem, 2001)
